{"source": "ChEMBL document CHEMBL5724801", "about": "“EUbOPEN Chemogenomics Library - Multiplex” (2024)", "tested_on": "Fibroblast", "test": "Multiplex assay against human fibroblast", "format": "toxicity, cell-based", "procedure,_shortened": "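Per cents of healthy-nucleus cells form the tubulin, mitochondrial-mass and membrane-permeability phenotype values. Live cells were stained at seeding with Hoechst33342, BioTracker Green Microtubule Cytoskeleton Dye, MitoTracker Red and Annexin V Alexa Fluor 680. After compound addition they were imaged on a CQ1 microscope at 37°C and 5% CO2, and CellPathfinder machine-learning gating split them into Hoechst high-intensity objects or normal cells, normal cells into healthy, pyknosed or fragmented nuclei, and pyknosed cells into mitotic or apoptotic.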", "key": {"[1]": {"conditions": "12 h, 1 µM, compound concentration 1 uM"}, "[2]": {"conditions": "12 h, 10 µM, compound concentration 10 uM"}, "[3]": {"conditions": "24 h, 1 µM, compound concentration 1 uM"}, "[4]": {"conditions": "24 h, 10 µM, compound concentration 10 uM"}, "[5]": {"conditions": "48 h, 1 µM, compound concentration 1 uM"}, "[6]": {"conditions": "48 h, 10 µM, compound concentration 10 uM"}}, "note": "Values joined by “and” are separate entries in the source; they are usually repeats but may differ in a detail not shown here. Equal values may be shown once.", "data": [{"smiles": "O=C(NCc1cccc(O)c1)Nc1nc(-c2ccncc2)cs1", "values": [{"measurement": "Population Apoptotic (%)", "setting": "[1]", "result": "12.12% and 27.78%"}, {"measurement": "Population Healthy Nuclei (%)", "setting": "[1]", "result": "41.38% and 76.34%"}, {"measurement": "Population Hoechst High Intensity Objects (%)", "setting": "[1]", "result": 0, "unit": "%"}, {"measurement": "Population Membrane Permeable-Phenotype (%)", "setting": "[1]", "result": "4.17% and 1.41%"}, {"measurement": "Population Mitochondria Different-Phenotype (%)", "setting": "[1]", "result": "6.94% and 9.15%"}, {"measurement": "Population Mitotic Cells (%)", "setting": "[1]", "result": "87.88% and 72.22%"}, {"measurement": "Population Normal (%)", "setting": "[1]", "result": 100, "unit": "%"}, {"measurement": "Population Pyknosed Nuclei (%)", "setting": "[1]", "result": "37.93% and 19.35%"}, {"measurement": "Population Tubulin-Different-Phenotype (%)", "setting": "[1]", "result": "8.33% and 6.34%"}, {"measurement": "Total Cell Count", "setting": "[1]", "result": "174 and 186"}, {"measurement": "Population Apoptotic (%)", "setting": "[2]", "result": "9.52% and 18.18%"}, {"measurement": "Population Fragmented Nuclei (%)", "setting": "[2]", "result": "11.37% and 4.05%"}, {"measurement": "Population Healthy Nuclei (%)", "setting": "[2]", "result": "38.86% and 61.26%"}, {"measurement": "Population Hoechst High Intensity Objects (%)", "setting": "[2]", "result": 0, "unit": "%"}, {"measurement": "Population Membrane Permeable-Phenotype (%)", "setting": "[2]", "result": "7.32% and 2.21%"}, {"measurement": "Population Mitochondria Different-Phenotype (%)", "setting": "[2]", "result": "15.85% and 13.97%"}, {"measurement": "Population Mitotic Cells (%)", "setting": "[2]", "result": "90.48% and 81.82%"}, {"measurement": "Population Normal (%)", "setting": "[2]", "result": 100, "unit": "%"}, {"measurement": "Population Pyknosed Nuclei (%)", "setting": "[2]", "result": "49.76% and 34.68%"}, {"measurement": "Population Tubulin-Different-Phenotype (%)", "setting": "[2]", "result": "13.41% and 29.41%"}, {"measurement": "Total Cell Count", "setting": "[2]", "result": "211 and 222"}, {"measurement": "Population Apoptotic (%)", "setting": "[3]", "result": "25.49% and 48.15%"}, {"measurement": "Population Healthy Nuclei (%)", "setting": "[3]", "result": "53.67% and 81.31%"}, {"measurement": "Population Hoechst High Intensity Objects (%)", "setting": "[3]", "result": 0, "unit": "%"}, {"measurement": "Population Membrane Permeable-Phenotype (%)", "setting": "[3]", "result": "3.16% and 0.62%"}, {"measurement": "Population Mitochondria Different-Phenotype (%)", "setting": "[3]", "result": "12.63% and 6.83%"}, {"measurement": "Population Mitotic Cells (%)", "setting": "[3]", "result": "74.51% and 51.85%"}, {"measurement": "Population Normal (%)", "setting": "[3]", "result": 100, "unit": "%"}, {"measurement": "Population Pyknosed Nuclei (%)", "setting": "[3]", "result": "28.81% and 13.64%"}, {"measurement": "Population Tubulin-Different-Phenotype (%)", "setting": "[3]", "result": "11.58% and 6.21%"}, {"measurement": "Total Cell Count", "setting": "[3]", "result": "177 and 198"}, {"measurement": "Population Apoptotic (%)", "setting": "[4]", "result": "13.79% and 23.26%"}, {"measurement": "Population Fragmented Nuclei (%)", "setting": "[4]", "result": "8.5% and 3.62%"}, {"measurement": "Population Healthy Nuclei (%)", "setting": "[4]", "result": "48% and 76.92%"}, {"measurement": "Population Hoechst High Intensity Objects (%)", "setting": "[4]", "result": 0, "unit": "%"}, {"measurement": "Population Membrane Permeable-Phenotype (%)", "setting": "[4]", "result": "0% and 2.94%"}, {"measurement": "Population Mitochondria Different-Phenotype (%)", "setting": "[4]", "result": "7.29% and 8.82%"}, {"measurement": "Population Mitotic Cells (%)", "setting": "[4]", "result": "86.21% and 76.74%"}, {"measurement": "Population Normal (%)", "setting": "[4]", "result": 100, "unit": "%"}, {"measurement": "Population Pyknosed Nuclei (%)", "setting": "[4]", "result": "43.5% and 19.46%"}, {"measurement": "Population Tubulin-Different-Phenotype (%)", "setting": "[4]", "result": "17.71% and 29.41%"}, {"measurement": "Total Cell Count", "setting": "[4]", "result": "200 and 221"}, {"measurement": "Population Apoptotic (%)", "setting": "[5]", "result": "55.56% and 38.46%"}, {"measurement": "Population Fragmented Nuclei (%)", "setting": "[5]", "result": "16.05% and 5.73%"}, {"measurement": "Population Healthy Nuclei (%)", "setting": "[5]", "result": "72.84% and 87.5%"}, {"measurement": "Population Hoechst High Intensity Objects (%)", "setting": "[5]", "result": 0, "unit": "%"}, {"measurement": "Population Membrane Permeable-Phenotype (%)", "setting": "[5]", "result": "0.85% and 0.6%"}, {"measurement": "Population Mitotic Cells (%)", "setting": "[5]", "result": "44.44% and 61.54%"}, {"measurement": "Population Normal (%)", "setting": "[5]", "result": 100, "unit": "%"}, {"measurement": "Population Pyknosed Nuclei (%)", "setting": "[5]", "result": "11.11% and 6.77%"}, {"measurement": "Population Tubulin-Different-Phenotype (%)", "setting": "[5]", "result": "3.39% and 6.55%"}, {"measurement": "Total Cell Count", "setting": "[5]", "result": "162 and 192"}, {"measurement": "Population Apoptotic (%)", "setting": "[6]", "result": "16.67% and 18.42%"}, {"measurement": "Population Healthy Nuclei (%)", "setting": "[6]", "result": "74.44% and 81.61%"}, {"measurement": "Population Hoechst High Intensity Objects (%)", "setting": "[6]", "result": 0, "unit": "%"}, {"measurement": "Population Membrane Permeable-Phenotype (%)", "setting": "[6]", "result": "0.6% and 1.65%"}, {"measurement": "Population Mitochondria Different-Phenotype (%)", "setting": "[6]", "result": "12.05% and 3.3%"}, {"measurement": "Population Mitotic Cells (%)", "setting": "[6]", "result": "83.33% and 81.58%"}, {"measurement": "Population Normal (%)", "setting": "[6]", "result": 100, "unit": "%"}, {"measurement": "Population Pyknosed Nuclei (%)", "setting": "[6]", "result": "13.45% and 17.04%"}, {"measurement": "Total Cell Count", "setting": "[6]", "result": 223}]}]}
